Assay results taken from ChEMBL document CHEMBL4007505 (J Med Chem, 2017).
One block for each compound: values may come before it. Active and inactive are the calls of the source.

Key:
[1] = target: T1, Sodium-dependent dopamine transporter (Homo sapiens, UniProt Q01959); assay: Enhancing of [125I]RTI-55 binding to recombinant human DAT expressed in HEK293 cell membranes preincubated for 10 mins followed by radioligand addition measured after 90 mins by micro beta scintillation counting analysis; parameters: concentration or dose not given beside the values
Procedure, shortened: (§1)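 Membranes of HEK-293 cells stably expressing hDAT, hNET or hSERT. […] Compound preincubated 10 min at room temperature, then [125I]23 (40-80 pM final) or [3H]26 (1-3 nM for DAT and NET, 10-13 nM for SERT) added. Incubated 90 min at room temperature in the dark, then filtered. EC50 or Ki; mean ± SEM.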

[2] = target: T1, Sodium-dependent dopamine transporter; assay: Enhancing of [3H]mazindol binding to recombinant human DAT expressed in HEK293 cell membranes preincubated for 10 mins followed by radioligand addition measured after 90 mins by micro beta scintillation counting analysis; parameters: concentration or dose not given beside the values; procedure, shortened: as §1
[3] = target: T2, Sodium-dependent noradrenaline transporter (Homo sapiens, UniProt P23975); assay: Enhancing of [125I]RTI-55 binding to recombinant human NET expressed in HEK293 cell membranes preincubated for 10 mins followed by radioligand addition measured after 90 mins by micro beta scintillation counting analysis; parameters: concentration or dose not given beside the values
[4] = target: T1, Sodium-dependent dopamine transporter; assay: Inhibition of recombinant human DAT expressed in HEK293 cell […] as reduction in [3H]-DA uptake incubated for 22 mins by micro beta scintillation counting analysis
[5] = target: T2, Sodium-dependent noradrenaline transporter; assay: Enhancing of [3H]mazindol binding to recombinant human NET expressed in HEK293 cell membranes preincubated for 10 mins followed by radioligand addition measured after 90 mins by micro beta scintillation counting analysis
[6] = target: T2, Sodium-dependent noradrenaline transporter; assay: Inhibition of recombinant human NET expressed in HEK293 […] assessed as reduction in [3H]-norepinephrine uptake incubated for 22 mins by micro beta scintillation counting analysis
[7] = target: T3, Sodium-dependent serotonin transporter (Homo sapiens, UniProt P31645); assay: Enhancing of [125I]RTI-55 binding to recombinant human SERT expressed in HEK293 cell membranes preincubated for 10 mins followed by radioligand addition measured after 90 mins by micro beta scintillation counting analysis
[8] = target: T3, Sodium-dependent serotonin transporter; assay: Enhancing of [3H]mazindol binding to recombinant human SERT expressed in HEK293 cell membranes preincubated for 10 mins followed by radioligand addition measured after 90 mins by micro beta scintillation counting analysis
[9] = target: T3, Sodium-dependent serotonin transporter; assay: Inhibition of recombinant human SERT expressed in HEK293 cell […] as reduction in [3H]5-HT uptake incubated for 22 mins by micro beta scintillation counting analysis
Target sequence in this assay (P31645 whole entry): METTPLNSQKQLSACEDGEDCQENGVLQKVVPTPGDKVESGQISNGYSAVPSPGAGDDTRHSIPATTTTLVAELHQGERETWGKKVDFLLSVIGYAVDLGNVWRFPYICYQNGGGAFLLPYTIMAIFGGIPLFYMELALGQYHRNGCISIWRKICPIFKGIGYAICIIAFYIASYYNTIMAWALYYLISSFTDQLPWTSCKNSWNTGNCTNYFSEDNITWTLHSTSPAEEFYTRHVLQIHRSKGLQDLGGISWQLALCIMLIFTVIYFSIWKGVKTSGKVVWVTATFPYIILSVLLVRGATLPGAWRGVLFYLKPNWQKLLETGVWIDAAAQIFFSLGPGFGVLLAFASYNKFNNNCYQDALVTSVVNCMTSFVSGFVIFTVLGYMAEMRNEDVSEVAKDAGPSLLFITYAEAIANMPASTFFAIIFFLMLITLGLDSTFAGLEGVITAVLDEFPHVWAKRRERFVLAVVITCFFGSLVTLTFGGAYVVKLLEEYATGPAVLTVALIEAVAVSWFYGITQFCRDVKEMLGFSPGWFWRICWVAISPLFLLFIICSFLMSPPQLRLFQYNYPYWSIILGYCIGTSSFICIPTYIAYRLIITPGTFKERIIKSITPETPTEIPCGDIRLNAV

[10] = target: Sodium-dependent dopamine transporter (Mus musculus) (UniProt Q61327); assay: (§2) Enhancing of [125I]RTI-55 binding to mouse DAT expressed in HEK293 cells preincubated for 10 mins followed by radioligand addition measured after 90 mins by micro beta scintillation counting analysis; assay type: cell-based
Procedure, shortened: (§3)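 Membranes preincubated 10 min at room temperature with compound in Krebs-HEPES buffer pH 7.4, then [125I]23 at fixed 45-50 pM for 90 min in the dark, filtered. […] EC50 and % control binding; mean ± SEM.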

[11] = target: T4, Sodium-dependent dopamine transporter (Mus musculus, UniProt Q61327); assay: as §2; assay type: cell-based; procedure, shortened: as §3
[12] = target: T4, Sodium-dependent dopamine transporter; assay: Inhibition of mouse DAT expressed in HEK293 cells assessed as reduction in [3H]-DA uptake; assay type: cell-based
[13] = target: T1, Sodium-dependent dopamine transporter; assay: Enhancing of [3H]WIN35,428 binding to recombinant human DAT expressed in HEK293 cell membranes at 10 uM pre-incubated for 10 mins before radioligand addition and measured 90 mins after radioligand addition by micro beta scintillation counting analysis relative to control
Adenosine receptor A3 [14] = target: T5, Adenosine receptor A3 (Homo sapiens, UniProt P0DMS8); assay: Displacement of [125I]N6-(4-amino-3-iodobenzyl)adenosine-5'-N-methyluronamide from human A3AR expressed in HEK293T cells pre-incubated for 10 mins before radioligand addition and measured 90 mins after radioligand addition by micro beta scintillation counting analysis relative to control; assay type: cell-based, HEK-293T
T5 sequence (P0DMS8 whole entry): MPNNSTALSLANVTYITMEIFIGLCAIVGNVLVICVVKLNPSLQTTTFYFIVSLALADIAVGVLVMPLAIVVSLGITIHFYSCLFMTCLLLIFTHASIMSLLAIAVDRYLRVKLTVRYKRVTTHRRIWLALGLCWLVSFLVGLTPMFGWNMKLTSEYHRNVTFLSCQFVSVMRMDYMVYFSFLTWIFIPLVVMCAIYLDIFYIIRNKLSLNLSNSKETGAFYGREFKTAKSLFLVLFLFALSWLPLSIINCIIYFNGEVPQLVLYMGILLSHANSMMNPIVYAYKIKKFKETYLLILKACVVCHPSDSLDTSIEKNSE

[15] = target: T6, Adenosine receptor A3 (Mus musculus) (UniProt Q61618); assay: Displacement of [125I]N6-(4-amino-3-iodobenzyl)adenosine-5'-N-methyluronamide from mouse A3AR expressed in HEK293T cells at 10 uM pre-incubated for 10 mins before radioligand addition and measured 90 mins after radioligand addition by micro beta scintillation counting analysis relative to control; assay type: cell-based
T6 sequence (whole entry): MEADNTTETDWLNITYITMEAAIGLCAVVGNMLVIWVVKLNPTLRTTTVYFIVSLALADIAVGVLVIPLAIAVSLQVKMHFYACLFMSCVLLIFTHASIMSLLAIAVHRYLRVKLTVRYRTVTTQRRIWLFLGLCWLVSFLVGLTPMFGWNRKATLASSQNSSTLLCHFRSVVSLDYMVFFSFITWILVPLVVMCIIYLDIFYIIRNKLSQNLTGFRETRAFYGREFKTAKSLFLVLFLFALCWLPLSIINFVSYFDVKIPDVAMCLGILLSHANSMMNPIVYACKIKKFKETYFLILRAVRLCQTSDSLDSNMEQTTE

[16] = target: Sigma intracellular receptor 2 (Rattus norvegicus, UniProt Q5U3Y7); assay: Displacement of [3H]DTG from rat sigma 2 receptor
[17] = target: T1, Sodium-dependent dopamine transporter; assay: Inhibition of [3H]WIN35,428 binding to recombinant human DAT expressed in HEK293 cell membranes at 10 uM pre-incubated for 10 mins before radioligand addition and measured 90 mins after radioligand addition by micro beta scintillation counting analysis relative to control
Adenosine receptor A3 [18] = target: T7, Adenosine receptor A3 (Mus musculus, UniProt Q61618); assay: Displacement of [125I]N6-(4-amino-3-iodobenzyl)adenosine-5'-N-methyluronamide from mouse A3AR expressed in HEK293T cells pre-incubated for 10 mins before radioligand addition and measured 90 mins after radioligand addition by micro beta scintillation counting analysis relative to control; assay type: cell-based
T7 sequence (Q61618 whole entry): T6 sequence (whole entry)

[19] = target: T2, Sodium-dependent noradrenaline transporter; assay: Inhibition of [3H]nisoxetine binding to recombinant human NET expressed in HEK293 cell membranes preincubated for 10 mins followed by radioligand addition measured after 90 mins by micro beta scintillation counting analysis
Mus musculus = assay: Antiallodynic activity in mouse chronic constriction injury model of neuropathic pain assessed as time duration of action for increasing in paw withdrawal threshold at 3 umol/kg, po administered on day 7 post injury; assay type: functional
[20] = target: Alpha-2A adrenergic receptor (Homo sapiens, UniProt P08913); assay: Displacement of [3H]Rauwolscine from human adrenergic alpha2A receptor
[21] = target: Alpha-2B adrenergic receptor (Homo sapiens, UniProt P18089); assay: Displacement of [3H]Rauwolscine from human adrenergic alpha2B receptor
[22] = target: T8, Alpha-1A adrenergic receptor (Homo sapiens, UniProt P35348); assay: Displacement of [3H]Prazosin from human adrenergic alpha1A receptor
T8 sequence (P35348 whole entry): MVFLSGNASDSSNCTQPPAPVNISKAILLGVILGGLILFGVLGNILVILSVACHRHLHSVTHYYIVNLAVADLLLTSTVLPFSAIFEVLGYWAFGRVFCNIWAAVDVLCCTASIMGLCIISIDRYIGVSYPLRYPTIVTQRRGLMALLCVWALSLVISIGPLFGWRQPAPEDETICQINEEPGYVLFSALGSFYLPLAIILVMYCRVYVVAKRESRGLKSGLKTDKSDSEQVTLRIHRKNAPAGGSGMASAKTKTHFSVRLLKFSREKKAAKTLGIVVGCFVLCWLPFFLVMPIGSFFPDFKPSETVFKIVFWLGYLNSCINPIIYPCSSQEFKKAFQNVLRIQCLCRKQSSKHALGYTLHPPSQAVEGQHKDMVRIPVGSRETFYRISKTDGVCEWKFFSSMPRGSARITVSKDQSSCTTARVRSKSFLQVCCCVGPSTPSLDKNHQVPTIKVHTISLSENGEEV

[23] = target: T9, Alpha-1B adrenergic receptor (Homo sapiens, UniProt P35368); assay: Displacement of [3H]Prazosin from human adrenergic alpha1B receptor
T9 sequence (P35368 whole entry): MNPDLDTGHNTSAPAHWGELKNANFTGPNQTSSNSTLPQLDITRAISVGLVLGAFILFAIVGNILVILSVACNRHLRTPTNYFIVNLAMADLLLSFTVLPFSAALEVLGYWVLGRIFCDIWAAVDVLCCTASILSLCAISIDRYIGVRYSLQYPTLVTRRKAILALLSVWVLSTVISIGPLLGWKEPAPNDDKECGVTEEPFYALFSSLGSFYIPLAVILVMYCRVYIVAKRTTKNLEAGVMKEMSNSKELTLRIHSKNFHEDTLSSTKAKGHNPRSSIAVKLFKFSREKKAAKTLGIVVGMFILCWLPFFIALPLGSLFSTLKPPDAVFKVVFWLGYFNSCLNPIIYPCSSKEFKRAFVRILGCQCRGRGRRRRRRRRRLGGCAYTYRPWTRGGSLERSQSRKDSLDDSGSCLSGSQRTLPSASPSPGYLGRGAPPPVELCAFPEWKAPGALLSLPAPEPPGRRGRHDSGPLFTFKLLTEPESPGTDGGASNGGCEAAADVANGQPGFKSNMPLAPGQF

[24] = target: T10, Alpha-1D adrenergic receptor (Homo sapiens, UniProt P25100); assay: Displacement of [3H]Prazosin from human adrenergic alpha1D receptor
T10 sequence (P25100 whole entry): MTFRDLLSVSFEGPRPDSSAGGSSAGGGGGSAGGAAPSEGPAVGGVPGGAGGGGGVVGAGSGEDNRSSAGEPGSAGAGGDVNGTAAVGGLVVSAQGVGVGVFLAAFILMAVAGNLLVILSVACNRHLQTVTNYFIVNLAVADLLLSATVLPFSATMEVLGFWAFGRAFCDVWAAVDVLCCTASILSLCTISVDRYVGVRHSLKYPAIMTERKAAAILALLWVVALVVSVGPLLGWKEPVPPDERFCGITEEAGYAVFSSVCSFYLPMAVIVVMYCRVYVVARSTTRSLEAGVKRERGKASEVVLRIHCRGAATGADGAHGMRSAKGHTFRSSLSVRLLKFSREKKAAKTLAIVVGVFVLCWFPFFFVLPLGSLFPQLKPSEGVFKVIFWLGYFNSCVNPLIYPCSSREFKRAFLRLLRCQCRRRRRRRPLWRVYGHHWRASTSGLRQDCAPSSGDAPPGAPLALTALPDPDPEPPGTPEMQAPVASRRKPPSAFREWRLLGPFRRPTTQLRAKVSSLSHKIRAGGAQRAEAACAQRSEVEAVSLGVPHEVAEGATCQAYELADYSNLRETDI

[25] = target: T11, Alpha-2C adrenergic receptor (Homo sapiens, UniProt P18825); assay: Displacement of [3H]Rauwolscine from human adrenergic alpha2C receptor
T11 sequence (P18825 whole entry): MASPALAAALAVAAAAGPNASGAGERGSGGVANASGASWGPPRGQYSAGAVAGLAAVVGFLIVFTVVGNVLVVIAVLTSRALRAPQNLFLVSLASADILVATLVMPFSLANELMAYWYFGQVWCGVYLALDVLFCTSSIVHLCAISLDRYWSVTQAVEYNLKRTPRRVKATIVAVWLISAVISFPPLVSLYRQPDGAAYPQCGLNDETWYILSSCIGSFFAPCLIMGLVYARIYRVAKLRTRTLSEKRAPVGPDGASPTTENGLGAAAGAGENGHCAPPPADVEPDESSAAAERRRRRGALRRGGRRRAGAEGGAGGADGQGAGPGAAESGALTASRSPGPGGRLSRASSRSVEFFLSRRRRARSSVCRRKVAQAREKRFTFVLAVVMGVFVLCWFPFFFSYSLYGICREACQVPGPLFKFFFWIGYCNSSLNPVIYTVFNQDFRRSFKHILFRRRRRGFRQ

[26] = target: T1, Sodium-dependent dopamine transporter; assay: Enhancing of [3H]WIN35,428 binding to recombinant human DAT expressed in HEK293 cell membranes pre-incubated for 10 mins before radioligand addition and measured 90 mins after radioligand addition by micro beta scintillation counting analysis relative to control

T1 sequence (Q01959 whole entry): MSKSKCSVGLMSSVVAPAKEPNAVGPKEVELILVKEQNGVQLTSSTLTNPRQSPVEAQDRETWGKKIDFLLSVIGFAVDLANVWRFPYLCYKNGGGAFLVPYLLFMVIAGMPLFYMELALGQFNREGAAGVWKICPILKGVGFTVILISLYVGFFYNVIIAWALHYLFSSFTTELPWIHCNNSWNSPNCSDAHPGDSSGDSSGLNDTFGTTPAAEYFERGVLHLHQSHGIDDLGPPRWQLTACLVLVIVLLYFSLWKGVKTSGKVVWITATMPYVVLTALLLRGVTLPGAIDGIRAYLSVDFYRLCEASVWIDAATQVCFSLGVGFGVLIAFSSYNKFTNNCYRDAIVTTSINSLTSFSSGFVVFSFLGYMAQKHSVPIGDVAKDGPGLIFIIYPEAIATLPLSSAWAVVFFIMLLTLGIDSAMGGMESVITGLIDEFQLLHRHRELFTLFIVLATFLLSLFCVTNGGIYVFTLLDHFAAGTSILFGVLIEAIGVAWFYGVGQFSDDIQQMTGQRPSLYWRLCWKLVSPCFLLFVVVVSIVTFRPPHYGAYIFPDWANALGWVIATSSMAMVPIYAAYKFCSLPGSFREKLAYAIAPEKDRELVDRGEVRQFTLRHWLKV
T2 sequence (P23975 whole entry): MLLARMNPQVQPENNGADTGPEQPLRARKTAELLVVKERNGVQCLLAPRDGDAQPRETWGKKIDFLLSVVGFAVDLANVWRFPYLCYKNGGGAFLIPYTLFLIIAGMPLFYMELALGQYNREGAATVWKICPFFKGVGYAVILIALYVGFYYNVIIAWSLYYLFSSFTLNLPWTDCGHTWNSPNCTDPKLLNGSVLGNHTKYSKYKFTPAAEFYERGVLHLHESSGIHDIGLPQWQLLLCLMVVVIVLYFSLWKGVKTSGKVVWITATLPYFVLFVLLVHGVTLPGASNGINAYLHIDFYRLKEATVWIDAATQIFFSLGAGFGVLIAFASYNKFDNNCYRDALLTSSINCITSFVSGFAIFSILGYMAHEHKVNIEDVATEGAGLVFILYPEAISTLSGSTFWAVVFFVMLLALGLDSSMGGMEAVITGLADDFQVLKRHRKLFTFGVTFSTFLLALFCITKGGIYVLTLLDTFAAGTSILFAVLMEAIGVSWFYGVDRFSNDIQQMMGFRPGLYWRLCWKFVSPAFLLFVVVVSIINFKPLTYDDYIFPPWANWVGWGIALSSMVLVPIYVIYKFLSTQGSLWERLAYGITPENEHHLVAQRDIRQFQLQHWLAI
T4 sequence (Q61327 whole entry): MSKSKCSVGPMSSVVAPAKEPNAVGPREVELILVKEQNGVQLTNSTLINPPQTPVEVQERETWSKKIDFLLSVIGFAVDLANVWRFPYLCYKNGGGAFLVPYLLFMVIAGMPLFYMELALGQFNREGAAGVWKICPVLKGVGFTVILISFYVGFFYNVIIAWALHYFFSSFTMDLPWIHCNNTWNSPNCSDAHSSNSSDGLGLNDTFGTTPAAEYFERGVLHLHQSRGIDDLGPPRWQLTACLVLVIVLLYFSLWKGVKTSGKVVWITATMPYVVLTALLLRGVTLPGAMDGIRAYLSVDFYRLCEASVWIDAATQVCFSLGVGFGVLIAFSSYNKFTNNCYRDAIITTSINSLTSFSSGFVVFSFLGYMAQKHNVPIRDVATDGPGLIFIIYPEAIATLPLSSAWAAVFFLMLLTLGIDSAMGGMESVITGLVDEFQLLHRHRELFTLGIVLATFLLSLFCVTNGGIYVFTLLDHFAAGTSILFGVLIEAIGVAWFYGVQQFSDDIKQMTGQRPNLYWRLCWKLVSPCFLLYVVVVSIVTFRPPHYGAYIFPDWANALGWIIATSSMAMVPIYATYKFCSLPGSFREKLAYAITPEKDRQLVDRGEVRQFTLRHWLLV
Sequence of Alpha-2B adrenergic receptor (P18089 whole entry): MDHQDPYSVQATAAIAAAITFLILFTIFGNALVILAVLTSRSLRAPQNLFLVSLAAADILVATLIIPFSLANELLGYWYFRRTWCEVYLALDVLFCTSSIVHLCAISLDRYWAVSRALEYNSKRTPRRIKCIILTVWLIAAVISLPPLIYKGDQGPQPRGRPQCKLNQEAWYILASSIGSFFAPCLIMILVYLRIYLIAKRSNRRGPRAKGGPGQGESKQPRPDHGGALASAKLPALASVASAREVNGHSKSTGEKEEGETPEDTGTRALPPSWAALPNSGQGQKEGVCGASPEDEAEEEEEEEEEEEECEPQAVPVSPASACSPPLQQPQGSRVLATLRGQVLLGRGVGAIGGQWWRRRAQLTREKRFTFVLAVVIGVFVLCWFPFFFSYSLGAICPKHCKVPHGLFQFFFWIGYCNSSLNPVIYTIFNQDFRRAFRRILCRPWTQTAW
Sequence of Sodium-dependent dopamine transporter (Mus musculus) (Q61327 whole entry): as the sequence (Q61327 whole entry) above
Sequence of Sigma intracellular receptor 2 (Q5U3Y7 whole entry): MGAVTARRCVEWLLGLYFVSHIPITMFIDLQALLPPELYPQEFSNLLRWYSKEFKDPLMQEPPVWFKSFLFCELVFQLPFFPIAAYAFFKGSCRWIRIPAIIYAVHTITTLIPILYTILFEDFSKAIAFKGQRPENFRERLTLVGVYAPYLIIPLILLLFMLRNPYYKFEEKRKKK
Sequence of Alpha-2A adrenergic receptor (P08913 whole entry): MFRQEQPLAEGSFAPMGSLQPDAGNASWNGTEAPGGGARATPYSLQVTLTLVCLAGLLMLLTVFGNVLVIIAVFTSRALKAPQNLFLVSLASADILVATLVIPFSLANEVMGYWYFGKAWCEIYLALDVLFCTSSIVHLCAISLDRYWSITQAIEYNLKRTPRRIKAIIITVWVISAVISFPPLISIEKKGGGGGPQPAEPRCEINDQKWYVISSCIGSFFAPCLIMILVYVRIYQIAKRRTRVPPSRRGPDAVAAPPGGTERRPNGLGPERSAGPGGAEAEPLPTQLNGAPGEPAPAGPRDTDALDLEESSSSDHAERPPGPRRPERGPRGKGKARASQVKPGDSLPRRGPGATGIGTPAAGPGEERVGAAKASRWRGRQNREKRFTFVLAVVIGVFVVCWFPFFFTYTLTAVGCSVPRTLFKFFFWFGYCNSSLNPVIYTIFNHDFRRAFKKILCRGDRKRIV

Compound: CNC(=O)[C@@]12C[C@@H]1[C@@H](n1cnc3c(NC)nc(C#Cc4ccc(Br)s4)nc31)[C@H](O)[C@@H]2O
Activity [1]: 217% | EC50 ([1]; read-out: EC50): 0.0091 µM | Activity [2]: 369% | EC50 ([2]; read-out: EC50): 0.87 µM | Activity [3]: 285% | EC50 ([3]; read-out: EC50): 0.67 µM | IC50 [4]: 0.229 µM | Activity [5]: inactive | IC50 [6]: 6.11 µM | Activity [7]: inactive | EC50 ([7]; read-out: EC50): > 10 µM | Activity [8]: inactive | EC50 [8]: > 10 µM | IC50 [9]: > 10 µM | Emax [10]: 810% | EC50 [11]: 1.1 µM | IC50 [12]: 3.26 µM

Activity [13]: inactive | Ki (Adenosine receptor A3 [14]): 0.262 µM | inhibition [15]: 3% | Ki [16]: 5.9 µM
Compound: CNc1nc(C#Cc2ccc(Cl)s2)nc2c1ncn2[C@H]1[C@H](O)[C@H](O)[C@]2(C(=O)OCCc3ccccc3)C[C@H]12

Activity [13]: 84% | inhibition [17]: inactive | Ki (Adenosine receptor A3 [14]): 0.00625 µM | Ki (Adenosine receptor A3 [18]): 0.597 µM | Ki [19]: 3.1 µM | Ki [20]: 5 to 10 µM | Ki [21]: 5 to 10 µM | Ki [22]: > 10 µM | Ki [23]: > 10 µM | Ki [24]: > 10 µM | Ki [25]: > 10 µM | EC50 [26]: > 1 µM
Compound: CCCNc1nc(C#Cc2ccc(Cl)s2)nc2c1ncn2[C@@H]1O[C@H](C(=O)NC)[C@@H](O)[C@H]1O
Time (Mus musculus): >6 h
